The target of this assay is CrSMT (Chlamydomonas reinhardtii, UniProt A8IJ34). Briefly: [methyl-3H3]SAM radiometric assay, initial velocity, Lineweaver-Burk. Particulars: E. coli lysate; 100 μM SAM (saturating), phosphate buffer pH 7.5. The format is biochemical. The procedure, abridged:
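Recombinant 384-aa CrSMT expressed in E. coli BL21(DE3), IPTG-induced (0.4 mM, 2 h, 30 °C), French-press lysate in 20 mM phosphate, 5% glycerol, pH 7.5. Lysate (1–2 mg total protein) incubated 45 min with sterol acceptor 5–150 μM plus [methyl-3H3]SAM (0.6 μCi). Methanolic KOH saponification, hexane extraction of non-saponifiable lipids. Sterol-free background 500–1000 dpm. Lineweaver–Burk analysis.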

As to `CC(C)=CCC[C@@H](C)[C@H]1CC[C@@]2(C)C3=C(CC[C@]12C)[C@@]1(C)CC[C@H](O)C(C)(C)[C@@H]1CC3` [compound 1, Lanosterol], the Michaelis-Menten constant (Km) (commonly the concentration of substrate that gives half-maximal velocity) stood at 24 µM.

As for `CC(C)=CCC[C@@H](C)[C@H]1CC[C@H]2C3=C(CC[C@]12C)[C@@]1(C)CC[C@H](O)C[C@@H]1CC3` [compound 9, Zymosterol], the Km is 22 µM.

These data come from publication PMC5182512 (Phytochemistry, 2014).
